# Results: publication PMC5656813 (Arthritis & Rheumatology (Hoboken, N.j.), 2017)
# Experiments:
# RA patients = test: Study 2, treatment‐emergent adverse events; format: in vivo, human
# Outline: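 Both double-blind, placebo-controlled trials in RA patients on stable MTX. Oral capsules daily for 4 weeks, with 7–10-day follow-up: 200 mg once daily or 100 mg twice daily (study 1); 30, 75, 150 or 300 mg once daily (study 2). At every visit: AEs, vital signs, hematology, serum biochemistry, coagulation and urinalysis. EKG at baseline and follow-up, plus week 4 in study 1. Safety population, descriptive treatment-emergent AE summaries.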
# [1] = tested on: VCAM‐1, ICAM‐1, MMP‐3, haptoglobin, IL‐18, YKL‐40; test: Study 2, PD marker proteins in plasma; format: in vivo, human; settings: 75, 150, or 300 mg, after 4 weeks
# Outline: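 Plasma taken at baseline and week 4 from all study 2 participants. Dosed once daily for 4 weeks. YKL-40 measured by ELISA; VCAM-1, ICAM-1, MMP-3, haptoglobin and IL-18 quantified by a second technology at a service laboratory. Each patient normalized to own baseline, expressed as percent change. Mean ± SEM; Kruskal-Wallis test with Dunn's post hoc test.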
# healthy volunteers = settings: cited from earlier work
# [2] = cited from earlier work
compound,measurement,setting,value
O=C(Nc1nc2cccc(-c3ccc(CN4CCS(=O)(=O)CC4)cc3)n2n1)C1CC1 [Filgotinib],treatment-related TEAE: Laboratory findings,RA patients; 30 mg once daily,2 (11.8) number (%) of patients
same,treatment-related TEAE: Lipase increased,RA patients; 30 mg once daily,0 number (%) of patients
same,treatment-related TEAE: Musculoskeletal and connective tissue disorders,RA patients; 30 mg once daily,0 number (%) of patients
same,treatment-related TEAE: Nervous system disorders,RA patients; 30 mg once daily,0 number (%) of patients
same,treatment-related TEAE: Renal and urinary disorders,RA patients; 30 mg once daily,0 number (%) of patients
same,treatment-related TEAE: Abdominal discomfort,RA patients; 75 mg once daily,0 number (%) of patients
same,"treatment-related TEAE: Abdominal pain, upper",RA patients; 75 mg once daily,0 number (%) of patients
same,treatment-related TEAE: Aspartate aminotransferase increased,RA patients; 75 mg once daily,0 number (%) of patients
same,treatment-related TEAE: Blood amylase increased,RA patients; 75 mg once daily,0 number (%) of patients
same,treatment-related TEAE: Blood and lymphatic system disorders,RA patients; 75 mg once daily,1 (4.5) number (%) of patients
same,treatment-related TEAE: Blood triglycerides increased,RA patients; 75 mg once daily,0 number (%) of patients
same,"treatment-related TEAE: Cystitis, noninfectious",RA patients; 75 mg once daily,0 number (%) of patients
same,treatment-related TEAE: Duodenogastric reflux,RA patients; 75 mg once daily,1 (4.5) number (%) of patients
same,treatment-related TEAE: Ear and labyrinth disorders,RA patients; 75 mg once daily,0 number (%) of patients
same,treatment-related TEAE: Gastrointestinal disorders,RA patients; 75 mg once daily,2 (9.1) number (%) of patients
same,treatment-related TEAE: Gastrointestinal pain,RA patients; 75 mg once daily,0 number (%) of patients
same,treatment-related TEAE: General disorders and administration site reactions,RA patients; 75 mg once daily,0 number (%) of patients
same,treatment-related TEAE: Gingival bleeding,RA patients; 75 mg once daily,1 (4.5) number (%) of patients
same,treatment-related TEAE: Infections and infestations,RA patients; 75 mg once daily,0 number (%) of patients
same,treatment-related TEAE: Laboratory findings,RA patients; 75 mg once daily,0 number (%) of patients
same,treatment-related TEAE: Lipase increased,RA patients; 75 mg once daily,0 number (%) of patients
same,treatment-related TEAE: Musculoskeletal and connective tissue disorders,RA patients; 75 mg once daily,0 number (%) of patients
same,treatment-related TEAE: Nervous system disorders,RA patients; 75 mg once daily,0 number (%) of patients
same,treatment-related TEAE: Renal and urinary disorders,RA patients; 75 mg once daily,0 number (%) of patients
same,treatment-related TEAE: Abdominal discomfort,RA patients; 150 mg once daily,0 number (%) of patients
same,"treatment-related TEAE: Abdominal pain, upper",RA patients; 150 mg once daily,0 number (%) of patients
same,treatment-related TEAE: Aspartate aminotransferase increased,RA patients; 150 mg once daily,0 number (%) of patients
same,treatment-related TEAE: Blood amylase increased,RA patients; 150 mg once daily,0 number (%) of patients
same,treatment-related TEAE: Blood and lymphatic system disorders,RA patients; 150 mg once daily,0 number (%) of patients
same,treatment-related TEAE: Blood triglycerides increased,RA patients; 150 mg once daily,0 number (%) of patients
same,"treatment-related TEAE: Cystitis, noninfectious",RA patients; 150 mg once daily,0 number (%) of patients
same,treatment-related TEAE: Duodenogastric reflux,RA patients; 150 mg once daily,0 number (%) of patients
same,treatment-related TEAE: Ear and labyrinth disorders,RA patients; 150 mg once daily,0 number (%) of patients
same,treatment-related TEAE: Gastrointestinal disorders,RA patients; 150 mg once daily,1 (6.7) number (%) of patients
same,treatment-related TEAE: Gastrointestinal pain,RA patients; 150 mg once daily,0 number (%) of patients
same,treatment-related TEAE: General disorders and administration site reactions,RA patients; 150 mg once daily,0 number (%) of patients
same,treatment-related TEAE: Gingival bleeding,RA patients; 150 mg once daily,0 number (%) of patients
same,treatment-related TEAE: Infections and infestations,RA patients; 150 mg once daily,0 number (%) of patients
same,treatment-related TEAE: Laboratory findings,RA patients; 150 mg once daily,0 number (%) of patients
same,treatment-related TEAE: Lipase increased,RA patients; 150 mg once daily,0 number (%) of patients
same,treatment-related TEAE: Musculoskeletal and connective tissue disorders,RA patients; 150 mg once daily,0 number (%) of patients
same,treatment-related TEAE: Nervous system disorders,RA patients; 150 mg once daily,0 number (%) of patients
same,treatment-related TEAE: Renal and urinary disorders,RA patients; 150 mg once daily,0 number (%) of patients
same,treatment-related TEAE: Abdominal discomfort,RA patients; 300 mg once daily,0 number (%) of patients
same,"treatment-related TEAE: Abdominal pain, upper",RA patients; 300 mg once daily,0 number (%) of patients
same,treatment-related TEAE: Aspartate aminotransferase increased,RA patients; 300 mg once daily,0 number (%) of patients
same,treatment-related TEAE: Blood amylase increased,RA patients; 300 mg once daily,0 number (%) of patients
same,treatment-related TEAE: Blood and lymphatic system disorders,RA patients; 300 mg once daily,0 number (%) of patients
same,treatment-related TEAE: Blood triglycerides increased,RA patients; 300 mg once daily,0 number (%) of patients
same,"treatment-related TEAE: Cystitis, noninfectious",RA patients; 300 mg once daily,1 (5.0) number (%) of patients
same,treatment-related TEAE: Duodenogastric reflux,RA patients; 300 mg once daily,0 number (%) of patients
same,treatment-related TEAE: Ear and labyrinth disorders,RA patients; 300 mg once daily,0 number (%) of patients
same,treatment-related TEAE: Gastrointestinal disorders,RA patients; 300 mg once daily,2 (10.0) number (%) of patients
same,treatment-related TEAE: Gastrointestinal pain,RA patients; 300 mg once daily,1 (5.0) number (%) of patients
same,treatment-related TEAE: General disorders and administration site reactions,RA patients; 300 mg once daily,0 number (%) of patients
same,treatment-related TEAE: Gingival bleeding,RA patients; 300 mg once daily,0 number (%) of patients
same,treatment-related TEAE: Laboratory findings,RA patients; 300 mg once daily,0 number (%) of patients
same,treatment-related TEAE: Lipase increased,RA patients; 300 mg once daily,0 number (%) of patients
same,treatment-related TEAE: Musculoskeletal and connective tissue disorders,RA patients; 300 mg once daily,0 number (%) of patients
same,treatment-related TEAE: Nervous system disorders,RA patients; 300 mg once daily,0 number (%) of patients
same,treatment-related TEAE: Renal and urinary disorders,RA patients; 300 mg once daily,1 (5.0) number (%) of patients
same,effect on levels of circulating PD markers,[1],dose‐dependent effect
same,inhibition of JAK pathways in PD assays,"healthy volunteers; healthy volunteers, daily doses of ≥100 mg",Significant inhibition of JAK‐1 pathways but not JAK‐2
same,tolerability and safety in healthy volunteers,"healthy volunteers; up to 10 days, doses up to 450 mg once daily",well tolerated and safe
same,PK half‐life,[2],~7 h
